Measurements: ChEMBL document CHEMBL1137208, “2-(1-adamantyl)-4-(thio)chromenone-6-carboxylic acids: potent reversible inhibitors of human steroid sulfatase” (J Med Chem, 2004)

What was measured:
[1] = molecular target: T1, Steryl-sulfatase (Homo sapiens, UniProt P08842); experiment: Inhibitory activity against human steroid sulfatase over-expressed in CHO cells; assay type: functional, cell-based
T1 sequence (P08842 whole entry): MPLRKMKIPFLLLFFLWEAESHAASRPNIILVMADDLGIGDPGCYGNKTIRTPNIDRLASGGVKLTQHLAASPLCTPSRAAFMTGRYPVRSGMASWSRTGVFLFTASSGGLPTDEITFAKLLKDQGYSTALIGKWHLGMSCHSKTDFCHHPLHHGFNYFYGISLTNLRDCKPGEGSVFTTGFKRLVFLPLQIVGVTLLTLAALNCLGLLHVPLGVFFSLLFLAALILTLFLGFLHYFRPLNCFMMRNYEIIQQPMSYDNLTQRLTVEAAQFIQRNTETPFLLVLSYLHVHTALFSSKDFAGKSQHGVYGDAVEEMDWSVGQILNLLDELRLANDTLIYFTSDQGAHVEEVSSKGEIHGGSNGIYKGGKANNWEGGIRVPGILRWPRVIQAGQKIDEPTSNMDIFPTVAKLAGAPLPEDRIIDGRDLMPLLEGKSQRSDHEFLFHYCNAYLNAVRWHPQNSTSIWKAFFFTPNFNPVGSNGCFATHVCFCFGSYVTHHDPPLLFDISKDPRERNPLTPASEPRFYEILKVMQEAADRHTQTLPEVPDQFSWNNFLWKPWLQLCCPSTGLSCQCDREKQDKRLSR
Procedure, shortened: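 Live CHO cells stably expressing human STS, 30 000/well, adhered overnight in phenol red-free RPMI 1640 with 10% FCS. Cells were treated with graded inhibitor for 24 h. Medium was then replaced with the same concentrations plus 0.5 mM 4-MUS for 4 h at 37 °C. Supernatant was stopped at pH 10.4 and read at ex 355/em 460 nm. Signal was normalized to sulforhodamine B protein. Triplicates; IC50 is 50% inhibition.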

[2] = molecular target: T1, Steryl-sulfatase; experiment: Inhibitory activity against human steroid sulfatase
Procedure, shortened: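 Highly purified human STS from stably transfected recombinant CHO cells (purity >95%). Substrate 0.5 mM 4-methylumbelliferyl sulfate, pH 7.5, 37 °C. 4-Methylumbelliferone formed was read by fluorescence after alkalization. Inhibitors were added at graded concentrations from ethanol stocks (final ethanol ≤2%). Ki came from turnover at several substrate and inhibitor levels, using a Hanes plot and a Km/Vmax vs I replot.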

Row | IC50 [1] [µM] | Ki [2] [µM] | Compound
1 | > 30 | > 50 | NC(=O)c1ccc2oc(C34CC5CC(CC(C5)C3)C4)cc(=O)c2c1
2 | > 30 | > 20 | O=Cc1ccc2oc(C34CC5CC(CC(C5)C3)C4)cc(=O)c2c1
3 | ~30 | 32 | O=c1cc(C23CC4CC(CC(C4)C2)C3)oc2ccc(CO)cc12
4 | 9.4 | 0.5 | O=C(O)c1ccc2oc(C34CC5CC(CC(C5)C3)C4)cc(=O)c2c1
5 | 0.026 | 0.19 | NS(=O)(=O)Oc1ccc2oc(C34CC5CC(CC(C5)C3)C4)cc(=O)c2c1
6 | 12.3 | 2.2 | O=C(O)C(=O)c1ccc2oc(C34CC5CC(CC(C5)C3)C4)cc(=O)c2c1
7 | > 30 | > 50 | N#Cc1ccc2sc(C34CC5CC(CC(C5)C3)C4)cc(=O)c2c1
8 | > 30 | > 50 | COC(=O)c1ccc2oc(C34CC5CC(CC(C5)C3)C4)cc(=O)c2c1
9 | 0.18 | 0.53 | O=C(O)c1ccc2sc(C34CC5CC(CC(C5)C3)C4)cc(=O)c2c1
10 | > 30 | > 50 | O=C(O)Cc1ccc2oc(C34CC5CC(CC(C5)C3)C4)cc(=O)c2c1
11 | > 30 | 3.2 | O=C(CO)c1ccc2oc(C34CC5CC(CC(C5)C3)C4)cc(=O)c2c1
12 | 0.024 | 0.21 | NS(=O)(=O)Oc1ccc2sc(C34CC5CC(CC(C5)C3)C4)cc(=O)c2c1

Row | Compound | IC50 [1] [µM] | Ki [2] [µM]
13 | C[C@]12CC[C@@H]3c4ccc(OS(N)(=O)=O)cc4CC[C@H]3[C@@H]1CCC2=O [EMATE] | 0.02 | 
